14 compounds from ChEMBL document CHEMBL1129238, “Structure--activity relationships of 1-(2-Deoxy-2-fluoro-beta-L-arabinofuranosyl)pyrimidine nucleosides as anti-hepatitis B virus agents” (J Med Chem, 1996) can be followed below.

Assay [1] is filed under the species Homo sapiens. The assay is described as follows: Anti hepatitis-B virus activity was evaluated in 2.2.15 cells. The assay is classed as functional, cell-based. Conditions: HepG2 2.2.15. Summed up: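 HBV-producing 2.2.15 cells; EC50 reported; compounds examined at concentrations up to 10 μM.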
Assay [2] is filed under the species Homo sapiens. The assay is described as follows: The growth inhibition activity for the compound was evaluated in 2.2.15 cells. Conditions: HepG2 2.2.15. In kind it is functional, cell-based. Summed up:
(§1)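 Cytotoxicity (growth inhibition, IC50) measured in 2.2.15 cells and in CEM cells, with compounds tested at concentrations up to 200 μM.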

For assay [3], the species on record is Homo sapiens. The assay is described as follows: Selectivity index was determined from the ratio of IC50 to the EC50 values evaluated in 2.2.15 cells. The assay is classed as functional, HepG2 2.2.15. Summed up: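 Selectivity computed as the ratio of the growth-inhibition IC50 to the anti-HBV EC50, both from 2.2.15 cells. Compounds were tested up to 200 μM for toxicity and up to 10 μM for antiviral activity.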

The test system of assay [4] is CCRF-CEM. The assay is described as follows: The growth inhibition activity for the compound was evaluated in CEM cells. In kind it is functional, cell-based. Particulars: Homo sapiens. Put shortly: as §1

For orientation: EC50 means the concentration needed to bring the measured effect to its halfway point. Read a low EC50 as a more potent agent. For orientation: IC50 means the point on the concentration scale where inhibition reaches its midpoint. A lower IC50 goes with greater potency in that assay. Turning to `Cc1cn([C@@H]2O[C@H](CO)[C@@H](O)[C@@H]2F)c(=O)[nH]c1=O` [5-METHYL-2'-FLUOROARAURACIL], the EC50 in assay [1] came to 0.1 µM. For the same compound, the IC50 in assay [2] and in assay [4] was more than 200 µM in each case. The Selectivity in assay [3] is on record as more than 2000.
In assay [1], `O=c1[nH]c(=O)n([C@H]2O[C@@H](CO)[C@H](O)[C@H]2F)cc1Cl` returned an EC50 of more than 10 µM. Also, in assay [2], the concentration for half-maximal inhibition (IC50) is more than 200 µM.
As for `Nc1nc(=O)n([C@H]2O[C@@H](CO)[C@H](O)[C@H]2F)cc1F`, the EC50 in assay [1] is more than 10 µM. This compound had a concentration for half-maximal inhibition (IC50) in assay [2] of more than 200 µM.
On the same counts, the results for `O=c1[nH]c(=O)n([C@H]2O[C@@H](CO)[C@H](O)[C@H]2F)cc1Br` are more than 10 µM and more than 200 µM.
On the same counts, the results for `O=c1[nH]c(=O)n([C@@H]2O[C@H](CO)[C@@H](O)[C@H]2F)cc1I` are more than 10 µM and more than 200 µM.
The compound `Nc1ccn([C@@H]2O[C@H](CO)[C@@H](O)[C@@H]2F)c(=O)n1` registered an EC50 in assay [1] of 1.4 µM. Also, the 50% inhibitory concentration (IC50) is more than 200 µM in assay [2] and more than 100 µM in assay [4]. In assay [3], the Selectivity is more than 140.
`Nc1nc(=O)n([C@H]2O[C@@H](CO)[C@H](O)[C@H]2F)cc1Cl` showed a concentration giving a half-maximal response (EC50) in assay [1] of more than 10 µM. Besides, the IC50 in assay [2] is more than 200 µM.
In assay [1], `Nc1nc(=O)n([C@@H]2O[C@H](CO)[C@@H](O)[C@@H]2F)cc1I` [FIACITABINE] had an EC50 of 5 µM. The same compound registered a concentration for half-maximal inhibition (IC50) in assay [2] of more than 200 µM. Also, the Selectivity in assay [3] is recorded as more than 40.
The compound `O=c1[nH]c(=O)n([C@H]2O[C@@H](CO)[C@H](O)[C@H]2F)cc1F` showed an EC50 in assay [1] of more than 10 µM. This compound also had a half-maximal inhibitory concentration (IC50) in assay [2] of more than 200 µM.
On the same counts, the results for `O=c1[nH]c(=O)n([C@@H]2O[C@H](CO)[C@@H](O)[C@@H]2F)cc1C(F)(F)F` are more than 10 µM and more than 200 µM.
`Nc1nc(=O)n([C@H]2O[C@@H](CO)[C@H](O)[C@H]2F)cc1Br` showed an EC50 in assay [1] of more than 10 µM. In assay [2], the IC50 was more than 200 µM.
In assay [1], `C#Cc1cn([C@H]2O[C@@H](CO)[C@H](O)[C@H]2F)c(=O)[nH]c1=O` displayed an EC50 of more than 10 µM. The compound also displayed an IC50 in assay [2] of more than 200 µM.
`O=c1[nH]c(=O)n([C@H]2O[C@@H](CO)[C@H](O)[C@@H]2F)cc1/C=C/Br` had an EC50 in assay [1] of more than 10 µM. The IC50 in assay [2] is more than 200 µM; in assay [4], more than 100 µM.
In turn, `CCc1cn([C@H]2O[C@@H](CO)[C@H](O)[C@@H]2F)c(=O)[nH]c1=O` had an EC50 in assay [1] of more than 10 µM. This compound had an IC50 in assay [2] of more than 200 µM.
